Experimental data from ChEMBL document CHEMBL3870337, “Development of a triazole class of highly potent Porcn inhibitors” (Bioorg Med Chem Lett, 2016).
Calls of active or inactive are those of the source. No cut-off for these calls is given here.

Test system: not listed separately
Assay: Half life in mouse plasma at 2 uM in presence of NADPH by LC-MS/MS analysis
Format: ADME, cell-free
Conditions: not given

For `O=C(Cn1cc(-c2ccncc2)nn1)Nc1ccc(-c2ccccc2)cn1`, which t1/2 is on record?
Its t1/2 is 1.67 h.

For `O=C(Cn1nnc(-c2ccncc2)c1-c1ccccc1)Nc1ccc(-c2ccccc2)cn1`, which t1/2 is on record?
The t1/2 was 2.17 h.

Which t1/2 does the source give for `O=C(CSc1nnc(-c2ccncc2)n1-c1ccccc1)Nc1ccc(-c2cccnc2)cc1` here?
The t1/2 was under 0.083 h.

Molecular target: T1, Protein-serine O-palmitoleoyltransferase porcupine (Homo sapiens) (UniProt Q9H237)
T1 sequence (whole entry): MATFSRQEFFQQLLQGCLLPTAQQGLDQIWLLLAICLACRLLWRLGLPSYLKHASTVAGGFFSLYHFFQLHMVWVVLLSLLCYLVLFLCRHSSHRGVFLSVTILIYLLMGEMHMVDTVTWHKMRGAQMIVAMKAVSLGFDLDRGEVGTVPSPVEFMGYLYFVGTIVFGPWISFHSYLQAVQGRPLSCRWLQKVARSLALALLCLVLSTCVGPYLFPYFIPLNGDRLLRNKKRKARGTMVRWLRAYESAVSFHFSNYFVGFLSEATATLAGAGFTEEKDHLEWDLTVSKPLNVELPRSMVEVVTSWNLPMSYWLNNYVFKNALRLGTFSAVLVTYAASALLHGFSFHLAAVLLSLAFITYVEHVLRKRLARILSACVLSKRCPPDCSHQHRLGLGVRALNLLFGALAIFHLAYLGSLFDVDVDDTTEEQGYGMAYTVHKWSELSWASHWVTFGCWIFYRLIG
Assay: Inhibition of porcupine-mediated phosphorylation of dishevelled 2/3 in human HeLa cells at 1 uM after 24 hrs by Western blot analysis
Format: cell-based
Conditions: not given
In short: (§1)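 HeLa cells, which have high cell-autonomous Wnt signalling, were treated for 24 h with compound, the LGK974 reference or DMSO vehicle. Cell lysates were then analysed by Western blot for phosphorylation of LRP6 and of Dvl2/3, used as biochemical markers of Wnt pathway activity.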

Which inhibition does the source give for `O=C(Cn1nnc(-c2ccncc2)c1-c1ccccc1)Nc1ccc(-c2ccccc2)cn1` here?
The inhibition was “Active”.

Test system: not listed separately
Assay: Stability in mouse plasma at 2 uM in presence of NADPH by LC-MS/MS analysis
Conditions: not given

With `O=C(Cn1nnc(-c2ccncc2)c1-c1ccccc1)Nc1ccc(-c2ccccc2)cn1` as the molecule, how does the half-life at 2 µM read?
Its half-life at 2 µM is over 4 h.

Molecular target: T2, Protein-serine O-palmitoleoyltransferase porcupine (Mus musculus, UniProt Q9JJJ7)
T2 sequence (Q9JJJ7 whole entry): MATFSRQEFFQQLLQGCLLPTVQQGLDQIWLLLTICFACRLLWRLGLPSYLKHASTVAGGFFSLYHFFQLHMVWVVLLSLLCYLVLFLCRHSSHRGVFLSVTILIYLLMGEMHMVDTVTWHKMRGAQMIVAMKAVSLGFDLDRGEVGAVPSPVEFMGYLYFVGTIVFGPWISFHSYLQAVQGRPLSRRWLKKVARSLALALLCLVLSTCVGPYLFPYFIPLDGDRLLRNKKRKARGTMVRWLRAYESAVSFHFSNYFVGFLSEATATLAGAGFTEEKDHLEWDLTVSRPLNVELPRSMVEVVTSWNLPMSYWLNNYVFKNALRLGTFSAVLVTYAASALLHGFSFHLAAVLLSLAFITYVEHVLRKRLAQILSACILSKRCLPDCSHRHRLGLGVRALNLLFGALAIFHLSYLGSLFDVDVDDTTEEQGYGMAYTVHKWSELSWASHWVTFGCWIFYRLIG
Assay: Inhibition of porcupine-mediated Wnt signaling in mouse L-cells after 24 hrs by springerImage-Topflash reporter assay
Conditions: not given

For `CC(C(=O)Nc1ccc(-c2ccccc2)cn1)n1nnc(-c2ccncc2)c1-c1ccccc1` (stereo unspecified), which EC50 is on record?
The EC50 was 3 nM.

Which EC50 does the source give for `O=C(Cn1nnc(-c2ccnc(F)c2)c1-c1ccccc1)Nc1ccc(-c2ccccc2)cn1` here?
Its EC50 is 0.13 nM.

With `O=C(Cn1nnc(-c2ccncc2)c1-c1ccccc1)Nc1ccc(-c2cccnc2)cc1` as the molecule, how does the EC50 read?
The EC50 was 200 nM.

Which EC50 does the source give for `O=C(Cn1nnc(-c2ccncc2)c1-c1ccccc1)Nc1cccc(-c2ccccc2)c1` here?
The EC50 was 270 nM.

For `O=C(Cn1nnc(-c2ccncc2)c1-c1ccccc1)Nc1ccc(-c2ccsc2)cn1`, which EC50 is on record?
Its EC50 is 0.65 nM.

Which EC50 does the source give for `O=C(Cn1nnc(-c2ccncc2)c1-c1ccccc1)Nc1ccc(N2CCCCC2)cc1` here?
Its EC50 is 8 nM.

Which EC50 does the source give for `O=C(Cn1nnc(-c2ccncc2)c1-c1ccccc1)Nc1ccc(N2CCCCC2)cn1` here?
The EC50 was over 1000 nM.

Which EC50 does the source give for `O=C(Cn1nnc(-c2ccncc2)c1-c1ccccc1)Nc1ccc(-c2cncnc2)cn1` here?
The EC50 was 1.8 nM.

With `O=C(Cn1cc(-c2ccncc2)nn1)Nc1ccc(-c2ccccc2)cn1` as the molecule, how does the EC50 read?
Its EC50 is 9 nM.

For `O=C(Cn1cc(-c2ccccc2)nn1)Nc1ccc(-c2ccccc2)cn1`, which EC50 is on record?
The EC50 was over 5000 nM.

With `COc1ccc(-c2c(-c3ccncc3)nnn2CC(=O)Nc2ccc(-c3ccccc3)cn2)cc1` as the molecule, how does the EC50 read?
Its EC50 is 0.18 nM.

For `O=C(Cn1cc(-c2cccnc2)nn1)Nc1ccc(-c2ccccc2)cn1`, which EC50 is on record?
Its EC50 is 100 nM.

With `O=C(Cn1cc(-c2ccccn2)nn1)Nc1ccc(-c2ccccc2)cn1` as the molecule, how does the EC50 read?
Its EC50 is over 5000 nM.

Which EC50 does the source give for `O=C(Cn1nnc(-c2ccncc2)c1-c1ccccc1)Nc1ncc(-c2ccccc2)s1` here?
Its EC50 is 80000 nM.

With `N#Cc1ccc(-c2c(-c3ccncc3)nnn2CC(=O)Nc2ccc(-c3ccccc3)cn2)cc1` as the molecule, how does the EC50 read?
The EC50 was 0.48 nM.

Which EC50 does the source give for `O=C(Cn1nnc(-c2ccncc2)c1-c1ccccc1)Nc1ccc(-c2ccncc2)cc1` here?
The EC50 was 7 nM.

With `O=C(Cn1nnc(-c2ccccc2)c1-c1ccccc1)Nc1ccc(-c2ccccc2)cn1` as the molecule, how does the EC50 read?
Its EC50 is 400 nM.

With `O=C(Cn1nnc(-c2ccncc2)c1-c1ccccc1)Nc1ccc(-c2ccccn2)cc1` as the molecule, how does the EC50 read?
Its EC50 is 1.8 nM.

For `O=C(Cn1nnc(-c2cccnc2)c1-c1ccccc1)Nc1ccc(-c2ccccc2)cn1`, which EC50 is on record?
The EC50 was 5 nM.

For `O=C(Cn1nnc(-c2ccncc2)c1-c1ccccc1)Nc1ccc(-c2ccoc2)cn1`, which EC50 is on record?
Its EC50 is 0.6 nM.

With `O=C(Cn1nnc(-c2ccncc2)c1-c1ccccc1)Nc1ccc(-c2ccccc2)nc1` as the molecule, how does the EC50 read?
Its EC50 is 0.2 nM.

With `O=C(Cn1nnc(-c2ccncc2)c1-c1ccccc1)Nc1ccc(-c2ccccc2)cn1` as the molecule, how does the EC50 read?
The EC50 was 0.08 nM.

Which EC50 does the source give for `O=C(Cn1nnc(-c2ccncc2)c1-c1ccccc1)Nc1ncc(-c2ccccc2)cn1` here?
Its EC50 is 8 nM.

For `CCOC(=O)c1ccc(-c2c(-c3ccncc3)nnn2CC(=O)Nc2ccc(-c3ccccc3)cn2)cc1`, which EC50 is on record?
Its EC50 is 0.7 nM.

With `O=C(Cn1nnc(-c2ccnc(C(F)(F)F)c2)c1-c1ccccc1)Nc1ccc(-c2ccccc2)cn1` as the molecule, how does the EC50 read?
Its EC50 is 0.6 nM.

With `CCC(C(=O)Nc1ccc(-c2ccccc2)cn1)n1nnc(-c2ccncc2)c1-c1ccccc1` (stereo unspecified) as the molecule, how does the EC50 read?
Its EC50 is 12 nM.

Which EC50 does the source give for `O=C(Cn1nnc(-c2ccncc2)c1-c1ccccc1)Nc1ccc(-c2ccco2)cn1` here?
The EC50 was 0.4 nM.

Which EC50 does the source give for `COc1ccccc1-c1c(-c2ccncc2)nnn1CC(=O)Nc1ccc(-c2ccccc2)cn1` here?
Its EC50 is 9 nM.

Which EC50 does the source give for `O=C(Cn1nnc(-c2ccncc2)c1-c1ccc(C(F)(F)F)cc1)Nc1ccc(-c2ccccc2)cn1` here?
Its EC50 is 0.3 nM.

With `O=C(Cn1nnc(-c2ccncc2)c1-c1ccc(F)cc1)Nc1ccc(-c2ccccc2)cn1` as the molecule, how does the EC50 read?
Its EC50 is 0.2 nM.

With `Cc1cccc(-c2c(-c3ccncc3)nnn2CC(=O)Nc2ccc(-c3ccccc3)cn2)c1` as the molecule, how does the EC50 read?
Its EC50 is 0.4 nM.

Which EC50 does the source give for `O=C(Cn1nnc(-c2ccncc2)c1-c1cccc2ccccc12)Nc1ccc(-c2ccccc2)cn1` here?
The EC50 was 6.5 nM.

Which EC50 does the source give for `COc1ccc(-c2nnn(CC(=O)Nc3ccc(-c4ccccc4)cn3)c2-c2ccccc2)cc1` here?
The EC50 was 18 nM.

Which EC50 does the source give for `Cc1ccccc1-c1c(-c2ccncc2)nnn1CC(=O)Nc1ccc(-c2ccccc2)cn1` here?
Its EC50 is 40 nM.

For `Cc1cc(-c2nnn(CC(=O)Nc3ccc(-c4ccccc4)cn3)c2-c2ccccc2)ccn1`, which EC50 is on record?
The EC50 was 0.14 nM.

For `O=C(Cn1nnc(-c2ccccn2)c1-c1ccccc1)Nc1ccc(-c2ccccc2)cn1`, which EC50 is on record?
The EC50 was 2500 nM.

With `O=C(Cn1nnc(-c2ccccc2C(F)(F)F)c1-c1ccccc1)Nc1ccc(-c2ccccc2)cn1` as the molecule, how does the EC50 read?
Its EC50 is 500 nM.

For `O=C(Cn1nnc(-c2ccncc2)c1-c1ccccc1)Nc1ccc(-c2cccnc2)cn1`, which EC50 is on record?
The EC50 was over 1000 nM.

Molecular target: T1, Protein-serine O-palmitoleoyltransferase porcupine (Homo sapiens)
Assay: Inhibition of porcupine-mediated phosphorylation of LRP6 in human HeLa cells at 1 uM after 24 hrs by Western blot analysis
Format: cell-based
Conditions: not given
In short: as §1

For `O=C(Cn1nnc(-c2ccncc2)c1-c1ccccc1)Nc1ccc(-c2ccccc2)cn1`, which inhibition is on record?
The inhibition was “Active”.

Test system: not listed separately
Assay: Half life in ICR/CD-1 mouse liver S9 fraction at 2 uM in presence of NADPH by LC-MS/MS analysis
Format: ADME, subcellular
Conditions: s9, 2 µM

With `O=C(Cn1cc(-c2ccncc2)nn1)Nc1ccc(-c2ccccc2)cn1` as the molecule, how does the t1/2 read?
The t1/2 was 3.33 h.

For `O=C(CSc1nnc(-c2ccncc2)n1-c1ccccc1)Nc1ccc(-c2cccnc2)cc1`, which t1/2 is on record?
Its t1/2 is 0.25 h.
